Results of several laboratories.

SMILES | test system | conditions | measurement | result
C[C@H]1[C@@H](O)O[C@@H]2O[C@@]3(C)CC[C@H]4[C@H](C)CC[C@@H]1[C@@]24OO3 | Sprague-Dawley rat, plasma | oral, 10 mg/kg | AUC(0-inf) | 205 ng·h/mL
CC(=Nc1ccc(N=Cc2cnccn2)cc1)N(C)C | male Sprague-Dawley rat, plasma | intravenous, 20 mg/kg | AUC(0-t) | 254 ng·h/mL
N#C[C@@]12C[C@@H]1[C@@H](n1cnc3c(N[C@@H](C4CCC4)C4CC4)nc(I)nc31)[C@H](O)[C@@H]2O | male Wistar rat, plasma | oral, 3 mg/kg | AUC(0-t) | 66.4 ng·h/mL
COc1ccc2cc3n(c(=O)c2c1OC)CCc1cc2c(cc1-3)OCO2 | male Sprague-Dawley rat, blood | oral, 50 mg/kg | AUC(0-t) | 701 ng·h/mL
CC1(CN)CCN(c2cnc3c(Sc4ccncc4Cl)n[nH]c3n2)CC1 | male Sprague-Dawley rat, plasma | intravenous, 2 mg/kg | AUC | 151 ng·h/mL
O=C1c2ccncc2C(=O)c2c1[nH]c1ccccc21 | rat, plasma | intravenous, 1 mg/kg, single dose | AUC(0-inf) | 1430 nM·h
O=C(C=Cc1ccccc1)Nc1cc(-c2ccnc(N3CCC(O)CC3)c2)ccn1 | female Sprague-Dawley rat, plasma | intravenous, 5 mg/kg | AUC(0-inf) | 375 ng·h/mL
O=C1CC[C@H](N2Cc3cc(N4CCN(CC5CCN(c6ccc([C@@H]7c8ccc(O)cc8CC[C@@H]7c7ccccc7)cc6)CC5)CC4)ccc3C2=O)C(=O)N1 | female Sprague-Dawley rat, plasma | oral, 20 mg/kg, fed | AUC(0-t) | 18400 ng·h/mL
